Test results published in ChEMBL document CHEMBL1255500, “Safety and pharmacokinetics of the antiorthopoxvirus compound ST-246 following repeat oral dosing in healthy adult subjects” (Antimicrob Agents Chemother, 2010).

Experiments:
Homo sapiens [1] = experiment: Toxicity in healthy human assessed as incidence of abnormal eye sensation at 800 mg/day, po administered for 21 days; format: organism-based; conditions: in vivo, 504 h
Outline: (§1)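 Randomized, double-blind, placebo-controlled escalating study; 8 active and 2 placebo subjects per dose group, oral daily dosing after a standard light meal for 21 days. Safety was followed through adverse event reporting, vital signs, physical exam, hematology, blood chemistry, urinalysis and ECGs, with clinic visits at weeks 1 to 3. Laboratory AEs were graded by DAIDS criteria. Results are the number and percentage of subjects reporting each treatment-emergent AE.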

Homo sapiens [2] = experiment: Toxicity in healthy human assessed as incidence of abnormal eye sensation at 250 mg/day, po administered for 21 days; format: organism-based; conditions: in vivo, 504 h; outline: as §1
[3] = AUC in healthy human at 800 mg/day, po administered for 21 days measured at day 6; format: ADME, organism-based; conditions: plasma
Outline: (§2)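 Healthy adult volunteers, 8 per dose group, in the nonfasted state. Each took one oral dose daily for 21 days, within 30 min after a standard light meal (400 to 450 cal, ~25% fat). Venous blood was drawn predose and postdose on days 1, 6 and 21. Plasma was stored at −70°C and assayed by validated LC-MS/MS with an analog internal standard (range 50 to 4,000 ng/ml). AUCtau and Cmax were obtained by noncompartmental analysis.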

Homo sapiens [4] = experiment: Toxicity in healthy human assessed as incidence of fatigue at 250 mg/day, po administered for 21 days; format: organism-based; conditions: in vivo, 504 h; outline: as §1
Homo sapiens [5] = experiment: Toxicity in healthy human assessed as incidence of somnolence at 800 mg/day, po administered for 21 days; format: organism-based; conditions: in vivo, 504 h; outline: as §1
Homo sapiens [6] = experiment: Toxicity in healthy human assessed as incidence of flatulence at 250 mg/day, po administered for 21 days; format: organism-based; conditions: in vivo, 504 h; outline: as §1
Homo sapiens [7] = experiment: Toxicity in healthy human assessed as incidence of flatulence at 400 mg/day, po administered for 21 days; format: organism-based; conditions: in vivo, 504 h; outline: as §1
Homo sapiens [8] = experiment: Toxicity in healthy human assessed as incidence of headache at 250 mg/day, po administered for 21 days; format: organism-based; conditions: in vivo, 504 h; outline: as §1
Homo sapiens [9] = experiment: Toxicity in healthy human assessed as incidence of headache at 400 mg/day, po administered for 21 days; format: organism-based; conditions: in vivo, 504 h; outline: as §1
[10] = Cmax in healthy human at 400 mg/day, po administered for 21 days measured at day 1; format: ADME, organism-based; set-up: dose 400 mg/day, route oral; conditions: in vivo; outline: as §2
[11] = AUC in healthy human at 400 mg/day, po administered for 21 days measured at day 6; format: ADME, organism-based; conditions: plasma; outline: as §2
Homo sapiens [12] = experiment: Toxicity in healthy human assessed as incidence of urticaria at 400 mg/day, po administered for 21 days; format: organism-based; conditions: in vivo, 504 h; outline: as §1
Homo sapiens [13] = experiment: Toxicity in healthy human assessed as incidence of abnormal eye sensation at 400 mg/day, po administered for 21 days; format: organism-based; conditions: in vivo, 504 h; outline: as §1
[14] = AUC in healthy human at 250 mg/day, po administered for 21 days measured at day 6; format: ADME, organism-based; conditions: plasma; outline: as §2
[15] = Cmax in healthy human at 250 mg/day, po administered for 21 days measured at day 1; format: ADME, organism-based; set-up: dose 250 mg/day, route oral; conditions: in vivo; outline: as §2
[16] = Tmax in healthy human at 250 to 800 mg/day, po administered for 21 days measured at day 21; format: ADME, organism-based; conditions: in vivo
Outline: (§3)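 Phase I randomized, double-blind, placebo-controlled escalating multiple-dose study; 8 nonfasting healthy adults per dose group, one oral dose daily within 30 min after a standard light meal (400 to 450 cal, ~25% fat) for 21 days. Plasma was sampled serially on days 1, 6 and 21 (72 h after the last dose) and stored at −70°C. ST-246 was measured by validated LC-MS/MS with an analog internal standard (plasma range 50 to 4,000 ng/ml). Parameters (AUCtau, Cmax, Tmax, t1/2) came from noncompartmental analysis.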

Homo sapiens [17] = experiment: Toxicity in healthy human assessed as incidence of nausea at 800 mg/day, po administered for 21 days; format: organism-based; conditions: in vivo, 504 h; outline: as §1
[18] = AUC in healthy human at 400 mg/day, po administered for 21 days measured at day 21; format: ADME, organism-based; set-up: dose 400 mg/day, route oral; conditions: plasma; outline: as §3
[19] = Cmax in healthy human at 800 mg/day, po administered for 21 days measured at day 6; format: ADME, organism-based; set-up: dose 800 mg/day, route oral; conditions: in vivo; outline: as §2
[20] = AUC in healthy human at 250 mg/day, po administered for 21 days measured at day 1; format: ADME, organism-based; conditions: plasma; outline: as §3
[21] = Cmax in healthy human at 800 mg/day, po administered for 21 days measured at day 1; format: ADME, organism-based; set-up: dose 800 mg/day, route oral; conditions: in vivo; outline: as §2
[22] = Tmax in healthy human at 250 to 800 mg/day, po administered for 21 days measured at day 6; format: ADME, organism-based; conditions: in vivo; outline: as §3
[23] = Cmax in healthy human at 400 mg/day, po administered for 21 days measured at day 6; format: ADME, organism-based; set-up: dose 400 mg/day, route oral; conditions: in vivo; outline: as §2
[24] = Half life in healthy human at 250 mg/day, po administered for 21 days measured at day 21; format: ADME, organism-based; conditions: in vivo
Outline: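 Healthy nonfasted volunteers took one oral dose daily for 21 days after a standard light meal. Plasma was sampled for 72 h after the last dose on day 21 (days 21 to 24) and quantified by validated LC-MS/MS. Terminal t1/2 was derived noncompartmentally from the observed elimination rate constant (λz), and mean and median were given.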

[25] = Half life in healthy human at 400 mg/day, po administered for 21 days measured at day 21; format: ADME, organism-based; conditions: in vivo; outline: as §3
[26] = AUC in healthy human at 800 mg/day, po administered for 21 days measured at day 1; format: ADME, organism-based; conditions: plasma; outline: as §2
Homo sapiens [27] = experiment: Toxicity in healthy human assessed as incidence of urticaria at 800 mg/day, po administered for 21 days; format: organism-based; conditions: in vivo, 504 h; outline: as §1
Homo sapiens [28] = experiment: Toxicity in healthy human assessed as incidence of treatment-emergent adverse events at 800 mg/day, po administered for 21 days; format: organism-based; conditions: in vivo, 504 h; outline: as §1
Homo sapiens [29] = experiment: Toxicity in healthy human assessed as incidence of flatulence at 800 mg/day, po administered for 21 days; format: organism-based; conditions: in vivo, 504 h; outline: as §1
Homo sapiens [30] = experiment: Toxicity in healthy human assessed as incidence of treatment-emergent adverse events at 250 mg/day, po administered for 21 days; format: organism-based; conditions: in vivo, 504 h; outline: as §1
Homo sapiens [31] = experiment: Toxicity in healthy human assessed as incidence of dry mouth at 400 mg/day, po administered for 21 days; format: organism-based; conditions: in vivo, 504 h; outline: as §1
[32] = Cmax in healthy human at 250 mg/day, po administered for 21 days measured at day 6; format: ADME, organism-based; set-up: dose 250 mg/day, route oral; conditions: in vivo; outline: as §2
Homo sapiens [33] = experiment: Toxicity in healthy human assessed as incidence of headache at 800 mg/day, po administered for 21 days; format: organism-based; conditions: in vivo, 504 h; outline: as §1
Homo sapiens [34] = experiment: Toxicity in healthy human assessed as incidence of dry mouth at 800 mg/day, po administered for 21 days; format: organism-based; conditions: in vivo, 504 h; outline: as §1
Homo sapiens [35] = experiment: Toxicity in healthy human assessed as incidence of fatigue at 400 mg/day, po administered for 21 days; format: organism-based; conditions: in vivo, 504 h; outline: as §1
[36] = AUC in healthy human at 400 mg/day, po administered for 21 days measured at day 1; format: ADME, organism-based; conditions: plasma; outline: as §3
Homo sapiens [37] = experiment: Toxicity in healthy human assessed as incidence of somnolence at 400 mg/day, po administered for 21 days; format: organism-based; conditions: in vivo, 504 h; outline: as §1
Homo sapiens [38] = experiment: Toxicity in healthy human assessed as incidence of dry mouth at 250 mg/day, po administered for 21 days; format: organism-based; conditions: in vivo, 504 h; outline: as §1
[39] = Cmax in healthy human at 400 mg/day, po administered for 21 days measured at day 21; format: ADME, organism-based; conditions: in vivo; outline: as §3
Homo sapiens [40] = experiment: Toxicity in healthy human assessed as incidence of nausea at 250 mg/day, po administered for 21 days; format: organism-based; conditions: in vivo, 504 h; outline: as §1
Homo sapiens [41] = experiment: Toxicity in healthy human assessed as incidence of somnolence at 250 mg/day, po administered for 21 days; format: organism-based; conditions: in vivo, 504 h; outline: as §1
[42] = AUC in healthy human at 250 mg/day, po administered for 21 days measured at day 21; format: ADME, organism-based; conditions: plasma; outline: as §2
[43] = Tmax in healthy human at 250 to 800 mg/day, po administered for 21 days measured at day 1; format: ADME, organism-based; conditions: in vivo; outline: as §3
Homo sapiens [44] = experiment: Toxicity in healthy human assessed as incidence of urticaria at 250 mg/day, po administered for 21 days; format: organism-based; conditions: in vivo, 504 h; outline: as §1
Homo sapiens [45] = experiment: Toxicity in healthy human assessed as incidence of fatigue at 800 mg/day, po administered for 21 days; format: organism-based; conditions: in vivo, 504 h; outline: as §1
[46] = Half life in healthy human at 800 mg/day, po administered for 21 days measured at day 21; format: ADME, organism-based; conditions: in vivo; outline: as §3
Homo sapiens [47] = experiment: Toxicity in healthy human assessed as incidence of nausea at 400 mg/day, po administered for 21 days; format: organism-based; conditions: in vivo, 504 h; outline: as §1
[48] = AUC in healthy human at 800 mg/day, po administered for 21 days measured at day 21; format: ADME, organism-based; conditions: plasma; outline: as §2

SMILES: O=C(NN1C(=O)[C@@H]2[C@@H]3C=C[C@@H]([C@H]4C[C@@H]34)[C@@H]2C1=O)c1ccc(C(F)(F)F)cc1 [TECOVIRIMAT]
- Activity (Homo sapiens [1]): 12.5%
- Activity (Homo sapiens [2]): 0%
- AUC at 504 h [3]: 23400 ng·h/mL
- Activity (Homo sapiens [4]): 12.5%
- Activity (Homo sapiens [5]): 12.5%
- Activity (Homo sapiens [6]): 0%
- Activity (Homo sapiens [7]): 0%
- Activity (Homo sapiens [8]): 37.5%
- Activity (Homo sapiens [9]): 0%
- Cmax [10]: 1390 ng/mL
- AUC at 504 h [11]: 15400 ng·h/mL
- Activity (Homo sapiens [12]): 0%
- Activity (Homo sapiens [13]): 0%
- AUC at 504 h [14]: 11900 ng·h/mL
- Cmax [15]: 985 ng/mL
- Tmax [16]: 2.67 h
- Activity (Homo sapiens [17]): 12.5%
- AUC at 504 h [18]: 16200 ng·h/mL
- Cmax [19]: 2340 ng/mL
- AUC at 504 h [20]: 9100 ng·h/mL
- Cmax [21]: 2280 ng/mL
- Tmax [22]: 2.63 h
- Cmax [23]: 1300 ng/mL
- half-life [24]: 18.8 h
- half-life [25]: 19.8 h
- AUC at 504 h [26]: 21000 ng·h/mL
- Activity (Homo sapiens [27]): 0%
- Activity (Homo sapiens [28]): 62.5%
- Activity (Homo sapiens [29]): 25%
- Activity (Homo sapiens [30]): 75%
- Activity (Homo sapiens [31]): 0%
- Cmax [32]: 1210 ng/mL
- Activity (Homo sapiens [33]): 25%
- Activity (Homo sapiens [34]): 12.5%
- Activity (Homo sapiens [35]): 0%
- AUC at 504 h [36]: 13100 ng·h/mL
- Activity (Homo sapiens [37]): 0%
- Activity (Homo sapiens [38]): 0%
- Cmax [39]: 1460 ng/mL
- Activity (Homo sapiens [40]): 0%
- Activity (Homo sapiens [41]): 0%
- AUC at 504 h [42]: 10100 ng·h/mL
- Tmax [43]: 2.88 h
- Activity (Homo sapiens [44]): 0%
- Activity (Homo sapiens [45]): 0%
- half-life [46]: 20.7 h
- Activity (Homo sapiens [47]): 0%
- AUC at 504 h [48]: 22700 ng·h/mL
